hIAP act = increases human intestinal alkaline phosphatase activity | P09923 | purified human IAP, CDP-Star luminescence, 30 min; hits give high values; 1 = vehicle-only enzyme, 0 = enzyme-free background | activation factor at 10 µM | actives 0.16% (n = 330,000) | AID 2524;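 active = activation factor of the enzyme at least 2-fold when tested at 20 µM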
Target sequence (P09923 whole entry, looked up): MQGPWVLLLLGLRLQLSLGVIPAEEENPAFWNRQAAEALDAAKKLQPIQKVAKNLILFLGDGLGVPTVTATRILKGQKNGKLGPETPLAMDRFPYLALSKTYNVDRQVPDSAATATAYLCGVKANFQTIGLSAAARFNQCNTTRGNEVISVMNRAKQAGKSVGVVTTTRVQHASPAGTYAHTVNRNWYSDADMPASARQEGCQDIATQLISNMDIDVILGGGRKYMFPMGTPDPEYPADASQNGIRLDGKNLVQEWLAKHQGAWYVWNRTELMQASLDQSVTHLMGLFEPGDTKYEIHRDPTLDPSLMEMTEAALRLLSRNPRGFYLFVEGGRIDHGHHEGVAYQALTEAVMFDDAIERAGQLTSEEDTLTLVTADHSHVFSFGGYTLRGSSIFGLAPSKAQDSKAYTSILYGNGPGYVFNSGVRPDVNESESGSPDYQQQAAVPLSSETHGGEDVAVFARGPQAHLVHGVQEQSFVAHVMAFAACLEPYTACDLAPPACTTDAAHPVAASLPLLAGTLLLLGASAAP
mIAP act = increases mouse intestinal alkaline phosphatase activity | muIAP, CDP-Star luminescence, 30 min; hits give high values; 1 = vehicle-only enzyme signal, 0 = enzyme-free wells | activation factor at 10 µM | actives 0.24% (n = 330,000) | AID 2805;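 active = activation factor of at least 2 at 20 µM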
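Assay system: mouse IAP enzyme / Compound: DMSO-dissolved test compounds / Timing: 30 min, room temperature / Measured by: luminescence from enzymatic CDP-Star hydrolysis / Control set: DMSO-only wells, enzyme-free buffer wells as negative control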
bIAP act = increases bovine intestinal alkaline phosphatase activity; purified bovine IAP, CDP-star luminescence, 30 min; hits give high values; fold of DMSO-control signal, blank-subtracted; activation factor at 20 µM; actives 0.17% (n = 200,000); AID 1016;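 active = activation factor of 2 or more at 20 µM, a signal rise over negative controls twice the positive control's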
hIAP inh = human IAP inhibition; P09923; purified IAP, CDP-Star luminescence, 30 min; inhibition, % at 10 µM; actives 0.12% (n = 330,000);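 active = inhibition reaching a set limit with compound at 10 µM in the primary screen, cut at about 35% in these data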;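 also: plate controls were DMSO wells with enzyme for no effect and no-enzyme buffer wells for full effect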
bIAP inh = blocks bovine intestinal alkaline phosphatase activity. purified bovine IAP, CDP-star luminescence, 30 min. inhibition, % at 20 µM. 190,000 tested, under 10 active. AID 1019;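 active = over 50% inhibition of intestinal alkaline phosphatase at 20 µM in the single-dose screen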
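test system = bovine IAP enzyme | medium = DEA buffer 100 mM, pH 9.8, with MgCl2 1.0 mM, ZnCl2 0.02 mM | detection = luminescence | dosing = single compound dose of 20 µM, 2% DMSO final | incubation = 30 min reaction at room temperature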
mIAP inh = blocks mouse intestinal alkaline phosphatase; purified mouse IAP, CDP-Star luminescence, 30 min; inhibition, % at 10 µM; actives 0.2% (n = 330,000);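 active = inhibition of at least 40% at 10 µM in the primary screen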;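 also: plate controls were DMSO with enzyme for no effect and no enzyme wells for full effect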
hIAP act confirm = human IAP activation confirmation. shares compounds with hIAP act. purified IAP, CDP-Star luminescence, 30 min; hits give low values. activation (%Activity, negative = activation), % at 8.3 µM. actives 10% (n = 880). AID 434926;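 active = at least twofold enzyme activation in any of six single-dose repeats, which the averaged readout prints as negative percent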
mIAP inh confirm = mouse IAP inhibition confirmation | actives 4.7% (n = 11,000) | purified mouse IAP, CDP-Star luminescence, 30 min | inhibition, % at 10 µM | shares compounds with mIAP inh | AID 434971;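 active = inhibition of at least 40% at 10 µM in either of the two replicates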;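 also: plate controls were DMSO wells with enzyme for no effect and buffer wells lacking enzyme for full effect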
Starred values were filed as active, the others as inactive; i = inactive; · = not tested or not shown. The list is not random: actives were taken first. Their share in the collection is about 0.79%.

SMILES	hIAP act	mIAP act	bIAP act	hIAP inh	bIAP inh	mIAP inh	mIAP inh confirm	others
CC(C)c1ccc(NC(=O)C2CC(=O)Nc3nc4ccccc4n32)cc1 (configuration not stated)	2.4*	2.9*	·	-137	·	-189	-138	hIAP act confirm=-43
Cn1c(CNC(=O)CNS(=O)(=O)c2ccc(Cl)cc2)cc(=O)n(C)c1=O	1.2	1.1	·	-16	·	-9	·
O=C(NNC(=S)NC(=O)c1cccs1)c1ccc(O)cc1	1.6	0.41	·	-62	·	60*	64*
CCOC(=O)CSC1=Nc2ccccc2C2=NC(CC(=O)NCc3ccc4c(c3)OCO4)C(=O)N12 (configuration not stated)	0.8	0.56	1	20	-2	44*	59*
O=C(C1CCCC1)N1CCC(CC2CC(c3cccc(Br)c3)=NO2)(C(=O)NCC2CCCCC2)CC1 (configuration not stated)	0.91	1	·	9	·	-1	·
COc1cc(NC(=O)c2n[nH]c(=O)c3ccccc23)cc(OC)c1	0.89	1	·	12	·	0	·
Cn1cc(/C=C(\NC(=O)c2ccccc2Cl)C(=O)NCCCN2CCOCC2)c2ccccc21	1.1	1	·	-9	·	-1	·
CN(CC(=O)Nc1c(Cl)cccc1Cl)C(=O)c1ccc2ccccc2n1	1.1	0.99	·	-10	·	1	·
CC(=O)NN1C(=O)/C(=C/c2ccc(Br)o2)SC1=S	1	0.33	0.8	-3	17	67*	75*
COc1ccc(OC)c(NC(=O)NCCc2c[nH]c3ccccc23)c1	1	1.2	·	-1	·	-16	·
c1coc(-c2nc(-c3ccco3)c(-c3ccco3)nc2-c2ccco2)c1	0.99	0.29	0.9	1	6	71*	84*
CCc1nnc(NC(=O)c2ccc3ccccc3n2)s1	1.5	0.75	1.5	-53	-45	25	·
CCOc1ccc(S(=O)(=O)NC(C)C(=O)NCc2ccc3c(c2)OCO3)cc1 (configuration not stated)	1	0.98	·	-4	·	2	·
Cc1ccc(CNC(=O)C2(NC(=O)Nc3ccc(C)cc3)CCCCC2)cc1	0.96	6.6*	1.1	4	-7	i	-198
C#CCOCCOCCOCCNc1nc(N2CCOCC2)nc(N2CCN(C(=O)CCCCCCCCCCNC(=O)[C@H]([C@@H](C)CC)n3cc(CCCCN=C(N)N)nn3)CC2)n1	1.1	2.5*	·	-8	·	-154	-137
COc1c(-c2ccc(O)c(O)c2)oc2cc(O)cc(O)c2c1=O	0.4	0.69	·	60*	·	31	·	hIAP act confirm=2
Cc1cccc(NC(=O)c2cc(-c3cc(Cl)ccc3O)n[nH]2)c1	2*	1.2	·	-103	·	-18	·	hIAP act confirm=-4
CCc1ccc(-c2cc(C(=O)N/N=C/c3ccco3)[nH]n2)cc1	1.6	1	1	-65	2	-3	·
CCCCN1C(=O)/C(=C/C=C2\SCCN2C)SC1=S	0.56	0.75	0.7	44*	28	25	·	hIAP act confirm=-4
Cn1cc(CN2CCC(C(=O)Nc3cccc(-c4cccc(F)c4)c3)CC2)cn1	2.5*	2.3*	·	-154	·	-130	-129	hIAP act confirm=5
Cc1cc(-c2ccc(N=Nc3c(S(=O)(=O)O)cc4cc(S(=O)(=O)O)cc(N)c4c3O)c(C)c2)ccc1N=Nc1c(S(=O)(=O)O)cc2cc(S(=O)(=O)O)cc(N)c2c1O	0.72	0.23	·	28	·	77*	83*
O=C(CSc1n[nH]c(-c2ccccc2)n1)c1ccc(O)c(O)c1	1	0.35	0.3	-1	·	65*	69*
Cc1ccc(NC(=O)C2CC(=O)n3c(nc4ccccc43)N2)cc1C (configuration not stated)	2.1*	3.5*	·	-115	·	-251	-120	hIAP act confirm=-2
Cn1c(CNC(=O)CNC(=O)c2ccccc2F)cc(=O)n(C)c1=O	0.92	0.97	·	8	·	3	·
O=C(NN1C(=O)/C(=C/c2ccc(O)cc2)SC1=S)c1ccccc1O	0.64	0.6	·	36*	·	40*	56*	hIAP act confirm=-23
SMILES	hIAP act	mIAP act	bIAP act	hIAP inh	bIAP inh	mIAP inh	mIAP inh confirm	others
CCc1nc2ccccc2c(C(=O)Nc2ccc(C)cc2)c1C	1.1	1.1	·	-7	·	-7	·
Cc1cccc2cc(/C=N/NC(=O)c3ccccc3O)c(Cl)nc12	0.9	0.86	1	10	2	14	·
O=C(NCCc1ccc(Cl)cc1)Nc1ccc(F)cc1	1.1	1.4	1.1	-11	-14	-40	·
CCOC(=O)C(C)Sc1nc2c(c(=O)[nH]c(=O)n2C)n1C/C=C(/C)Cl (configuration not stated)	0.87	0.32	1.1	13	-10	68*	71*
O=c1[nH]c(/C=C\c2ccc(O)c(O)c2)nc(O)c1[N+](=O)[O-]	0.57	0.52	·	43*	·	48*	75*	hIAP act confirm=3
CC(NC(=O)CN1CCN(C(=O)c2cccs2)CC1)c1ccc(F)cc1F (configuration not stated)	0.92	1	·	8	·	-3	·
COc1ccccc1/C=C/CN1CCC(n2nccc2NC(=O)CCc2ccccc2)CC1	3.3*	2.5*	·	-232	·	-149	-121	hIAP act confirm=13
N#CCC(=O)Nc1ccc(C(=O)NNC(=S)NC2CCCCC2)cc1	1.8	1	·	-76	·	-2	·
O=C(Nc1cccc(-c2cccc(Cl)c2)c1)C1CCN(Cc2ccon2)CC1	2*	2.3*	·	-101	·	-133	-73	hIAP act confirm=-11
O=C1CC(c2ccc(O)c(O)c2)Oc2cc(O)cc(O)c21 (configuration not stated)	0.56	0.44	·	44*	·	56*	53*	hIAP act confirm=-34
CCN(CC)CCCn1c2c(c(SCC(=O)Nc3ccc4c(c3)OCO4)nc1=O)CCC2	1	0.94	·	0	·	6	·
C#CCOCCOCCOCCNc1nc(N2CCN(C(=O)CCCCCCCCCCNC(=O)[C@@H](CCC(=O)O)n3cc(CCCCCN)nn3)CC2)nc(N2CCN(C(=O)CCCCCCCCCCNC(=O)[C@H]([C@@H](C)CC)n3cc(CCCCCN)nn3)CC2)n1	1	2.2*	·	-2	·	-120	-176
C=CCc1cccc2cc(C(=O)NNC(=O)CC#N)c(=O)oc12	1	0.55	·	-5	·	45*	55*
O=C(Nc1cccc(-c2cccc(F)c2)c1)C1CCN(C2CCC2)CC1	2.2*	3.1*	·	-116	·	-214	-155	hIAP act confirm=68
O=C(NN1C(=O)CSC1=S)C(=O)NN1C(=O)CSC1=S	2.5*	0.11	1.5	-145	-46	89*	92*	hIAP act confirm=74
Cc1nn(C(C)C)c(C)c1CN1CCC(C(=O)Nc2cccc(-c3cccc(F)c3)c2)CC1	11*	4.7*	·	i	·	-373	-389	hIAP act confirm=-21
CCC1CCC(C(=O)NNC(=O)c2cc(-c3ccco3)[nH]n2)CC1 (configuration not stated)	2*	0.45	1.2	-105	-25	55*	60*	hIAP act confirm=0
O=C(N/N=C/c1ccc(O)cc1O)C(=O)N/N=C/c1ccc(O)cc1O	2.3*	0.47	·	-128	·	54*	67*	hIAP act confirm=19
